As usually defined, the IC50 is the concentration that inhibits the measured activity by half.

The assay addresses O-acetylserine sulfhydrylase (Mycobacterium tuberculosis (strain ATCC 25618 / H37Rv), UniProt P9WP55). Description: Inhibition of Mycobacterium tuberculosis CysK1 using O-acetyl-L-serine as substrate assessed as L-cycteine formation after 5 mins by spectrophotometric analysis. In outline:
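Dose–response: serial 1:3 dilutions prepared in 50% DMSO (final DMSO 5%). Final mix was 100 mM MOPS pH 7.0, 2 mM O-acetyl-L-serine, […] CysK1, preincubated 5 min at room temperature. The reaction was started with sodium sulphide (final 1 mM). Aliquots taken at time intervals were assayed for L-cysteine by acid-ninhydrin. Specific activity vs concentration was fitted to a sigmoid for IC50.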

For `O=C1Nc2c(c(=O)nc3sc([N+](=O)[O-])cn23)C(c2ccccc2C(F)(F)F)N1` (configuration not stated), the concentration for half-maximal inhibition (IC50) stood at 17.7 µM.

Regarding `Cc1ccccc1C1NC(=S)Nc2c1c(=O)nc1sc([N+](=O)[O-])cn21` (configuration not stated), the IC50 was 17.7 µM.

These data come from BindingDB's records for doi:10.1016/j.bmcl.2013.01.031 (Birla Institute of Technology, 2013).
